Laboratory results as given in ChEMBL document CHEMBL5038583, “Highly Potent and Selective Butyrylcholinesterase Inhibitors for Cognitive Improvement and Neuroprotection” (J Med Chem, 2021).

Legend:
Cholinesterase = Cholinesterase (Homo sapiens, UniProt P06276); assay: Inhibition of human serum BChE using butyrylthiocholine iodide as substrate preincubated for 20 mins followed by substrate addition and measured after 2 mins by DTNB-reagent based Ellman's method
Method in brief: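 hBChE at 0.015 units/mL with DTNB in phosphate buffer pH 8.0, preincubated 20 min at room temperature with at least six concentrations (10⁻⁴−10⁻⁹). Butyrylthiocholine iodide (0.075 M solution) added; A412 read after 2 min at 25 °C. IC50 from % activity vs log concentration; triplicates in at least three runs.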

[1] = AUC (0 to t) in overnight fasted Sprague-Dawley rat at 10 mg/kg, po measured upto 1440 mins by LC/MS/MS analysis; format: ADME, organism-based; parameters: route oral, dose 10 mg/kg, time <=1440; settings: in vivo
Method in brief: (§1)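 Male SD rats (180−220 g), n = 8 per route, fasted overnight with water available. Single 10 mg/kg dose p.o. or i.v. in DMSO/PEG400/saline (10:80:10). Retro-orbital blood taken into heparinized tubes at 1–1440 min. Plasma precipitated with methanol containing theophylline internal standard, then LC/MS/MS against a blank-plasma standard curve. Parameters from noncompartmental extravascular analysis; mean ± SD.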

[2] = Cmax in overnight fasted Sprague-Dawley rat at 10 mg/kg, iv measured upto 1440 mins by LC/MS/MS analysis; format: ADME, organism-based; parameters: route intravenous, dose 10 mg/kg, time <=1440; settings: in vivo, 24 h; method in brief: as §1
[3] = Acute toxicity in ICR mouse assessed as animal death at […]; settings: in vivo, po, 1000 mg/kg, 336 h
[4] = Acute toxicity in ICR mouse assessed as abnormal behaviour at 1 g/kg, ig administered […]; settings: in vivo, po, 1000 mg/kg
Method in brief: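 Single dose of 1 g/kg given intragastrically on day 1 to overnight-fasted mice (15−18 g), suspended in 5% DMSO, 40% PEG 400, 55% saline. Male and female groups (n = 9), with vehicle controls. Death, daily behaviour and body mass followed over the next 2 weeks.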

Cholinesterase, sequence (P06276 whole entry): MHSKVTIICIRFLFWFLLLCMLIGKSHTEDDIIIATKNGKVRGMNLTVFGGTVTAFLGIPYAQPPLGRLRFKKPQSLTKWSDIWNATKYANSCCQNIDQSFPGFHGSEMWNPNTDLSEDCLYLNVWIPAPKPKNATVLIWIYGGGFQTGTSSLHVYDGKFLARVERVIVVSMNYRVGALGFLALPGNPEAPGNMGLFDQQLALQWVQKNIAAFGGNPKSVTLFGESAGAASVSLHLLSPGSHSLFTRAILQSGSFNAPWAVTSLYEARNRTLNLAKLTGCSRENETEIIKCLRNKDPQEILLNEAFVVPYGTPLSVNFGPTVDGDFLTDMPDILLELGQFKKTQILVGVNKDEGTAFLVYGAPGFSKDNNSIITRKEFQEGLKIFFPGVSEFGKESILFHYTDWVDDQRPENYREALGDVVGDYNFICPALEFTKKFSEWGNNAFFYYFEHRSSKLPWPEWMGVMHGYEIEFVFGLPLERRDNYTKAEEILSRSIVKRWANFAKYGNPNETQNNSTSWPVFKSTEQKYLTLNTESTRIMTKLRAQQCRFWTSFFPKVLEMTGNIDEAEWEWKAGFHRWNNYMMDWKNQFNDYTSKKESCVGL

## Nc1nonc1-c1nc2ccccc2n1CC(=O)Nc1cnc2ccccc2c1
Cholinesterase
  IC50: 16 nM
[1]
  AUC(0-t) at 24 h: 628 ng·h/mL
[2]
  Cmax: 488.33 ng/mL
[3]
  Activity: Non-Toxic
[4]
  Activity: Non-Toxic
